Measured values as given in publication PMC9558256 (ACS Omega, 2022).

Assays:
M. tuberculosis H37Rv = assay: MIC determination by resazurin reduction microplate assay; type: cell-based, Mycobacterium tuberculosis; conditions: MIC comparison with literature BNF15
[1] = Cytotoxicity on Vero cells; type: cell-based; conditions: African green monkey
[2] = tested on: P. falciparum resistant strain F32-ART; assay: Antiplasmodial activity; type: cell-based; conditions: Plasmodium falciparum, F32, read-out: P. falciparum F32ART IC50
Method in brief: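 Test compounds screened against artemisinin-resistant P. falciparum F32-ART (selected after 144 intermittent, increasing artemisinin doses) by SYBR Green at 1 and 10 μM, in triplicate, in two independent experiments. Compounds giving around or above 50% growth inhibition at 10 μM were retested at four doses, each in triplicate, to derive IC50.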

[3] = Cytotoxicity on RAW 264.7 macrophages; type: cell-based; conditions: mouse
[4] = tested on: L. donovani intramacrophage amastigote forms (LV9); assay: In vitro antileishmanial evaluation on intramacrophage amastigotes; type: cell-based; conditions: Leishmania donovani, RAW264.7, 48 h, read-out: L. donovani IC50
Method in brief: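 RAW 264.7 macrophages were infected with L. donovani LV9 axenic amastigotes at 10 parasites per macrophage. Test compound was added 24 h post-infection for 48 h, with top concentrations set from RAW 264.7 cytotoxicity. Parasite growth reduction was read by SYBR Green incorporation and IC50 derived by regression. Miltefosine served as reference drug.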

[5] = tested on: L. donovani axenic amastigotes (LV9); assay: In vitro antileishmanial evaluation on axenic amastigotes; type: cell-based; conditions: Leishmania donovani, read-out: IC50 on the axenic form of L. donovani

CC(C)(C)Nc1oc2c(c1C1CCN(Cc3ccccc3)CC1)C(=O)c1ccccc1C2=O [Compound 17, 3-(1-Benzylpiperidin-4-yl)-2-(tert-butylamino)naphtho[2,3-b]furan-4,9-dione]
fold less active than BNF15 against M. tuberculosis (M. tuberculosis H37Rv): about 7 fold | CC50 [1]: 86 µM | IC50 [2]: 2.5 µM

CCCCNc1oc2c(c1-c1ccc([N+](=O)[O-])o1)C(=O)c1ccccc1C2=O [Compound 26, 2-(Butylamino)-3-(5-nitrofuran-2-yl)naphtho[2,3-b]furan-4,9-dione]
IC50 [2]: > 10 µM

CCCCNC=C1C(=O)C(=O)c2ccccc2C1=O [Compound 29, 3-((Butylamino)methylene)naphthalene-1,2,4(3H)-trione]
CC50 [3]: 46.5 µM | CC50 [1]: > 50 µM | IC50 [4]: 6.33 µM | IC50 [2]: 1.9 µM | IC50 [5]: < 10 µM

Cn1ncc2cc(-c3c(NC(C)(C)C)oc4c3C(=O)c3ccccc3C4=O)ccc21 [Compound 13, 2-(tert-Butylamino)-3-(1-methyl-1H-indazol-5-yl)naphtho[2,3-b]furan-4,9-dione]
IC50 [2]: > 10 µM

CCCCNc1oc2c(c1-c1ccc(Cl)cc1)C(=O)c1ccccc1C2=O [Compound 23, 2-(Butylamino)-3-(4-chlorophenyl)naphtho[2,3-b]furan-4,9-dione]
IC50 [2]: > 10 µM

CC(C)(C)Nc1oc2c(c1-c1ccc([N+](=O)[O-])o1)C(=O)c1ccccc1C2=O [Compound 15, 2-(tert-Butylamino)-3-(5-nitrofuran-2-yl)naphtho[2,3-b]furan-4,9-dione]
IC50 [2]: > 10 µM

COc1ccc(-c2c(NC(C)(C)C)oc3c2C(=O)c2ccccc2C3=O)cc1OC [Compound 12, 2-(tert-Butylamino)-3-(3,4-dimethoxyphenyl)naphtho[2,3-b]furan-4,9-dione]
IC50 [2]: > 10 µM

O=C1C=C(O)C(=O)c2ccccc21 [lawsone (1), 2-hydroxy-1,4-naphthoquinone, reference compound]
CC50 [3]: 44 µM | IC50 [4]: 6.27 µM | IC50 [2]: > 10 µM

O=C1c2ccccc2C(=O)c2c1oc(NC1CCCCC1)c2C1CCN(Cc2ccccc2)CC1 [Compound 22, 3-(1-Benzylpiperidin-4-yl)-2-(cyclohexylamino)naphtho[2,3-b]furan-4,9-dione]
CC50 [1]: 36 µM | IC50 [2]: 3.6 µM

CC(C)(C)Nc1oc2c(c1-c1ccc(Cl)cc1)C(=O)c1ccccc1C2=O [Compound 9, 2-(tert-Butylamino)-3-(4-chlorophenyl)naphtho[2,3-b]furan-4,9-dione]
IC50 [2]: > 10 µM

CCCCNc1oc2c(c1C1CCN(Cc3ccccc3)CC1)C(=O)c1ccccc1C2=O [Compound 27, 3-(1-Benzylpiperidin-4-yl)-2-(butylamino)naphtho[2,3-b]furan-4,9-dione]
CC50 [1]: 24 µM | IC50 [2]: 4 µM

O=C1C(O)=C([C@H]2CC[C@H](c3ccc(Cl)cc3)CC2)C(=O)c2ccccc21 [atovaquone (7), atovaquone, reference compound]
CC50 [3]: 44 µM | CC50 [1]: 6 µM | IC50 [4]: 11.1 µM | IC50 [2]: 0.001 µM

CC(C)(C)Nc1oc2c(c1-c1cc3ccccc3[nH]1)C(=O)c1ccccc1C2=O [Compound 14, 2-(tert-Butylamino)-3-(1H-indol-2-yl)naphtho[2,3-b]furan-4,9-dione]
IC50 [2]: > 10 µM

CC(C)(C)NC=C1C(=O)C(=O)c2ccccc2C1=O [Compound 28, 3-((tert-Butylamino)methylene)naphthalene-1,2,4(3H)-trione]
CC50 [3]: > 100 µM | CC50 [1]: > 50 µM | IC50 [4]: 3.5 µM | IC50 [2]: 1.4 µM | IC50 [5]: < 10 µM

O=C1c2ccccc2C(=O)c2c1oc(NC1CCCCC1)c2-c1ccc(Cl)cc1 [Compound 18, 3-(4-Chlorophenyl)-2-(cyclohexylamino)naphtho[2,3-b]furan-4,9-dione]
CC50 [3]: 54.2 µM | CC50 [1]: 50 µM | IC50 [4]: 9.41 µM | IC50 [2]: 11 µM | IC50 [5]: < 10 µM

CCCCCCCCCCCCCCCCOP(=O)([O-])OCC[N+](C)(C)C [miltefosine, reference compound]
CC50 [3]: 22.6 µM | IC50 [4]: 1.46 µM

O=C1c2ccccc2C(=O)c2c1oc(NC1CCCCC1)c2-c1ccc([N+](=O)[O-])o1 [Compound 21, 2-(Cyclohexylamino)-3-(5-nitrofuran-2-yl)naphtho[2,3-b]furan-4,9-dione]
IC50 [2]: > 10 µM

CC(C)(C)Nc1oc2c(c1-c1cccc(Br)c1)C(=O)c1ccccc1C2=O [Compound 10, 3-(3-Bromophenyl)-2-(tert-butylamino)naphtho[2,3-b]furan-4,9-dione]
IC50 [2]: > 10 µM

Cn1ncc2cc(-c3c(NC4CCCCC4)oc4c3C(=O)c3ccccc3C4=O)ccc21 [Compound 20, 2-(Cyclohexylamino)-3-(1-methyl-1H-indazol-5-yl)naphtho[2,3-b]furan-4,9-dione]
IC50 [2]: 10 µM

CC(C)(C)Nc1oc2c(c1C1CCN(C(=O)OC(C)(C)C)CC1)C(=O)c1ccccc1C2=O [Compound 16, tert-Butyl 4-(2-(tert-Butylamino)-4,9-dioxo-4,9-dihydronaphtho[2,3-b]furan-3-yl)piperidine-1-carboxylate]
CC50 [3]: 49.2 µM | IC50 [4]: 6.97 µM | IC50 [2]: > 10 µM | IC50 [5]: < 10 µM

COc1cc(-c2c(NC(C)(C)C)oc3c2C(=O)c2ccccc2C3=O)cc(OC)c1OC [Compound 11, 2-(tert-Butylamino)-3-(3,4,5-trimethoxyphenyl)naphtho[2,3-b]furan-4,9-dione]
IC50 [2]: > 10 µM

COc1cc(-c2c(NC3CCCCC3)oc3c2C(=O)c2ccccc2C3=O)cc(OC)c1OC [Compound 19, 2-(Cyclohexylamino)-3-(3,4,5-trimethoxyphenyl)naphtho[2,3-b]furan-4,9-dione]
CC50 [1]: > 100 µM | IC50 [2]: 6 µM

CCCCNc1oc2c(c1-c1cc(OC)c(OC)c(OC)c1)C(=O)c1ccccc1C2=O [Compound 24, 2-(Butylamino)-3-(3,4,5-trimethoxyphenyl)naphtho[2,3-b]furan-4,9-dione]
CC50 [1]: > 100 µM | IC50 [2]: 9 µM
